The values below come from ChEMBL document CHEMBL1156175, “Synthesis, molecular modeling and biological evaluation of PSB as targeted antibiotics” (Bioorg Med Chem, 2010).

In brackets after ≈: the same amount, converted by molar mass.

Experiment [1] relates to Bacillus subtilis. The experiment can be described thus: Antibacterial activity against Bacillus subtilis ATCC 6633 after 24 hrs by colorimetric method using dye MTT. Particulars: ATCC 6633, 24 h. The format is functional. The method in brief:
(§1)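 Mueller–Hinton broth microdilution; compounds from DMSO stock (50 μg/mL) serially diluted in medium; inoculum approx. 10⁵ cfu/mL; 37 °C for 24 h. After visual MIC reading, PBS (0.01 mol/L, pH 7.4) containing 2 mg/mL MTT added, incubated 4–5 h at room temperature, then 12 h at room temperature; OD read at 550 nm. MIC is the average of triplicates.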

For experiment [2], the system named is Escherichia coli. The experiment can be described thus: Antibacterial activity against Escherichia coli ATCC 35218 after 24 hrs by colorimetric method using dye MTT. The format is functional. The following applies: ATCC 35218, 24 h. The method in brief:
as §1

In experiment [3] the target is T1, 3-oxoacyl-[acyl-carrier-protein] synthase 3 (Escherichia coli, UniProt C3TDZ2).
T1 sequence (C3TDZ2 whole entry): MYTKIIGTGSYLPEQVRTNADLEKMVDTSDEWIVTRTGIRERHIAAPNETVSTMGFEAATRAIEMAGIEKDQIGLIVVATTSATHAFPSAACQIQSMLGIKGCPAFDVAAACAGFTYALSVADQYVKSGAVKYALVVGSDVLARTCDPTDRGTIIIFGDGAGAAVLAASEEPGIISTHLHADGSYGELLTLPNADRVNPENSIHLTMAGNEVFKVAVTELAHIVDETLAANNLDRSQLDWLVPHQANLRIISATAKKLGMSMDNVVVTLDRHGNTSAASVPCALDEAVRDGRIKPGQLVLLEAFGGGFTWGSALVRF
Description: Inhibition of Escherichia coli KAS3 after 25 mins assessed as incorporation of 3H signal in the final product by liquid scintillation counter.

Experiment [4] concerns Staphylococcus aureus. Description: Antibacterial activity against Staphylococcus aureus ATCC 6538 after 24 hrs by colorimetric method using dye MTT. The format is functional. Particulars: ATCC 6538, 24 h. The method in brief: as §1
The test system of experiment [5] is Pseudomonas aeruginosa. Description: Antibacterial activity against Pseudomonas aeruginosa ATCC 13525 after 24 hrs by colorimetric method using dye MTT. Particulars: ATCC 13525, 24 h. In kind it is functional. The method in brief: as §1
Experiment [6] deals with T1, 3-oxoacyl-[acyl-carrier-protein] synthase 3. Description: Inhibition of Escherichia coli KAS3 after 1 min assessed as incorporation of 3H signal in the final product by liquid scintillation counter. The following applies: in the assay text read “after 25 mins” for “after 1 min”. In a few lines:
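His-tagged ecKAS III expressed in E. coli BL21(DE3) (pET30) and purified on Ni–NTA. Reaction in 20 mM sodium phosphate pH 7.0, 0.5 mM DTT, 0.25 mM MgCl₂ with holo-ACP and 1 nM enzyme, preincubated 1 min. Started with acetyl-CoA, NADH and NADPH (0.5 mM each for the last two); run 25 min. Stopped with ice-cold TCA; protein pellet washed and dissolved in NaOH; ³H incorporation read by liquid scintillation. Inhibitors added from DMSO stock, final DMSO ≤2%.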

As to `CC(CNC(=O)c1ccccc1O)/N=C/c1cc(I)ccc1O` (stereo unspecified), the MIC (as a rule, the smallest concentration in the dilution series that meets the test's criterion for growth inhibition) in experiment [1] worked out at 0.78 mg/L (≈ 1.84 µM); in experiment [2] it was 6.25 mg/L (≈ 14.7 µM); in experiment [4], 12.5 mg/L (≈ 29.5 µM); in experiment [5], 3.13 mg/L (≈ 7.38 µM). The IC50 (as a rule, the point on the concentration scale where inhibition reaches its midpoint) in experiment [3] was 1.84 µM.
As for `CC(CNC(=O)c1ccccc1O)/N=C/c1cc(Cl)ccc1O` (stereo unspecified), the MIC in experiment [1] is more than 50 mg/L; in experiment [2], 12.5 mg/L (≈ 37.6 µM); in experiment [4], more than 50 mg/L; in experiment [5], 3.13 mg/L (≈ 9.41 µM). For the same compound, the IC50 in experiment [3] was 16.4 µM.
Regarding `NC[C@H]1O[C@H](O[C@H]2[C@H](O)[C@@H](O[C@H]3O[C@H](CO)[C@@H](O)[C@H](N)[C@H]3O)[C@H](N)C[C@@H]2N)[C@H](O)[C@@H](O)[C@@H]1O` [KANAMYCIN], the MIC was found to be 1.56 mg/L (≈ 3.22 µM) in experiment [1], 3.13 mg/L (≈ 6.46 µM) in experiment [2], 1.56 mg/L (≈ 3.22 µM) in experiment [4] and 3.13 mg/L (≈ 6.46 µM) in experiment [5].
With `CC(CNC(=O)c1ccccc1O)/N=C/c1cc(Br)ccc1O` (stereo unspecified), the IC50 in experiment [3] was 16 µM.
For the compound `Cc1ccc(C(=O)NCC(C)/N=C/c2cc(Cl)cc(Cl)c2O)c(O)c1` (stereo unspecified), the MIC was determined as 1.56 mg/L (≈ 4.09 µM) in experiment [1], 3.13 mg/L (≈ 8.21 µM) in experiment [2], 6.25 mg/L (≈ 16.4 µM) in experiment [4] and 25 mg/L (≈ 65.6 µM) in experiment [5]. Further, in experiment [6], the IC50 is 4.59 µM.
Consider `CC(CNC(=O)c1cc(Br)ccc1O)/N=C/c1cc(F)ccc1O` (stereo unspecified), for which the IC50 in experiment [6] was 56 µM.
For the compound `Cc1ccc(C(=O)NCC(C)/N=C/c2cc(I)ccc2O)c(O)c1` (stereo unspecified), the MIC in experiment [1] worked out at 1.56 mg/L (≈ 3.56 µM); in experiment [2] it was 0.39 mg/L (≈ 0.89 µM); in experiment [4], 1.56 mg/L (≈ 3.56 µM); in experiment [5], 3.13 mg/L (≈ 7.14 µM). Besides, the IC50 in experiment [3] is 1.03 µM.
On to `CC(CNC(=O)c1cc(Br)ccc1O)/N=C/c1cc(Br)cc(Br)c1O` (stereo unspecified), for which the IC50 in experiment [6] was more than 93.5 µM.
Same read-out and setting: the value for `CC(CNC(=O)c1ccccc1O)/N=C/c1ccccc1O` (stereo unspecified) was 27.3 µM; that for `CC(CNC(=O)c1ccccc1O)/N=C/c1cc(F)ccc1O` (stereo unspecified) was 38.3 µM.
With `Cc1ccc(C(=O)NCC(C)/N=C/c2cc(Br)cc(Br)c2O)c(O)c1` (stereo unspecified), the MIC in experiment [1] is 3.13 mg/L (≈ 6.66 µM); in experiment [2], 0.78 mg/L (≈ 1.66 µM); in experiment [4] it was more than 50 mg/L; in experiment [5] it was 12.5 mg/L (≈ 26.6 µM). Besides, the IC50 in experiment [3] is 11.4 µM.
`CC(CNC(=O)c1cc(Br)ccc1O)/N=C/c1cc(I)cc(I)c1O` (stereo unspecified): the IC50 in experiment [6] was more than 79.5 µM.
With `CC(CNC(=O)c1cc(Br)ccc1O)/N=C/c1cc(I)ccc1O` (stereo unspecified), the IC50 in experiment [3] was 18.5 µM.
`Cc1ccc(C(=O)NCC(C)/N=C/c2cc(F)ccc2O)c(O)c1` (stereo unspecified): the MIC in experiment [1] is 3.13 mg/L (≈ 9.47 µM); in experiment [2], 6.25 mg/L (≈ 18.9 µM); in experiment [4], 12.5 mg/L (≈ 37.8 µM); in experiment [5] it was more than 50 mg/L. In addition, the IC50 in experiment [3] is 17.1 µM.
In the case of `CC(CNC(=O)c1cc(Br)ccc1O)/N=C/c1ccccc1O` (stereo unspecified), the IC50 in experiment [3] is more than 133 µM.
Regarding `Cc1ccc(C(=O)NCC(C)/N=C/c2cc(Cl)ccc2O)c(O)c1` (stereo unspecified), the IC50 in experiment [6] was 24.9 µM.
Regarding `Cc1ccc(C(=O)NCC(C)/N=C/c2c(O)ccc3ccccc23)c(O)c1` (stereo unspecified), the minimal inhibitory concentration (MIC) in experiment [1] was 6.25 mg/L (≈ 17.2 µM); in experiment [2], 12.5 mg/L (≈ 34.5 µM); in experiment [4], more than 50 mg/L; in experiment [5], more than 50 mg/L. For the same compound, the IC50 in experiment [3] is 12.9 µM.
Regarding `Cc1ccc(C(=O)NCC(C)/N=C/c2cc(I)cc(I)c2O)c(O)c1` (stereo unspecified), the IC50 in experiment [6] is 26.5 µM.
In the case of `CC(CNC(=O)c1cc(Br)ccc1O)/N=C/c1c(O)ccc2ccccc12` (stereo unspecified), in experiment [6], the IC50 was 25.6 µM.
For the compound `Cc1ccc(C(=O)NCC(C)/N=C/c2cc(Br)ccc2O)c(O)c1` (stereo unspecified), the IC50 in experiment [3] was 16.2 µM.
Turning to `CC(CNC(=O)c1cc(Br)ccc1O)/N=C/c1cc(Cl)ccc1O` (stereo unspecified), the IC50 in experiment [3] was more than 121 µM.
For `CC(CNC(=O)c1ccccc1O)/N=C/c1cc(Cl)cc(Cl)c1O` (stereo unspecified), the MIC in experiment [1] worked out at 1.56 mg/L (≈ 4.25 µM); in experiment [2], 0.39 mg/L (≈ 1.06 µM); in experiment [4], 3.13 mg/L (≈ 8.52 µM); in experiment [5], 0.2 mg/L (≈ 0.545 µM). Besides, in experiment [6], the IC50 is 0.844 µM.
For the compound `CC(CNC(=O)c1cc(Br)ccc1O)/N=C/c1cc(Cl)cc(Cl)c1O` (stereo unspecified), the IC50 in experiment [3] was 19.6 µM.
For the compound `Cc1ccc(C(=O)NCC(C)/N=C/c2ccccc2O)c(O)c1` (stereo unspecified), the IC50 in experiment [6] was 25.2 µM.
Still for that read-out and setting: the same measure for `CC(CNC(=O)c1cc(Br)ccc1O)/N=C/c1cc(Br)ccc1O` (stereo unspecified): 36.6 µM.
Turning to `CC(CNC(=O)c1ccccc1O)/N=C/c1cc(I)cc(I)c1O` (stereo unspecified), the minimal inhibitory concentration (MIC) in experiment [1] is 12.5 mg/L (≈ 22.7 µM); in experiment [2] it was more than 50 mg/L; in experiment [4], 12.5 mg/L (≈ 22.7 µM); in experiment [5], 6.25 mg/L (≈ 11.4 µM). Moreover, the IC50 in experiment [6] was 4.65 µM.
For the compound `CC(CNC(=O)c1ccccc1O)/N=C/c1c(O)ccc2ccccc12` (stereo unspecified), in experiment [6], the IC50 is 56.7 µM.
Consider `CC(CNC(=O)c1ccccc1O)/N=C/c1cc(Br)cc(Br)c1O` (stereo unspecified), for which the MIC was found to be 12.5 mg/L (≈ 27.4 µM) in experiment [1], 25 mg/L (≈ 54.8 µM) in experiment [2], 6.25 mg/L (≈ 13.7 µM) in experiment [4] and 0.78 mg/L (≈ 1.71 µM) in experiment [5]. Besides, the IC50 in experiment [6] is 6.86 µM.
